Experimental data published in ChEMBL document CHEMBL1151805, “Effect of guggulsterone and cembranoids of Commiphora mukul on pancreatic phospholipase A(2): role in hypocholesterolemia” (J Nat Prod, 2009).
The source made the active and inactive calls. The rule behind the calls is not given here.

Assays:
Sus scrofa = species on record: Sus scrofa; experiment: Binding affinity to pig PLA2 at 100 uM by saturation transfer difference NMR spectroscopy
Procedure, shortened: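 STD NMR at 15 °C in 20 mM bicarbonate in D2O, pH 7.5, with 100 µM ligand and 7 µM pig pancreatic PLA2. Difference of on- and off-resonance irradiation by phase cycling, coadded from 6144 scans.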

Phospholipase A2 [1] = biological target: T1, Phospholipase A2 (Homo sapiens, UniProt P04054); experiment: Binding affinity to human pancreatic recombinant 1B PLA2 expressed in Escherichia coli at 100 uM by saturation transfer difference NMR spectroscopy
Target sequence in this assay (P04054 23-148 limits assumed): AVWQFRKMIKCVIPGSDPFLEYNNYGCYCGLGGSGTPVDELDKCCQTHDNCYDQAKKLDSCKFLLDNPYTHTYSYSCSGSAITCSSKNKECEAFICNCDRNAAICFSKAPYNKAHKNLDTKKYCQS

Phospholipase A2 [2] = biological target: T1, Phospholipase A2; experiment: Apparent inhibition of human pancreatic recombinant 1B PLA2 expressed in Escherichia coli assessed as hydrolysis rate of 1,2-dimyristoyl-sn-3-glycerophosphocholine vesicles in presence of cholate
Target sequence in this assay (P04054 23-148 limits assumed): as above

Phospholipase A2 [3] = biological target: T1, Phospholipase A2; experiment: Binding affinity to human pancreatic recombinant 1B PLA2 expressed in Escherichia coli by resonance energy transfer assay in presence of trimethyl-ammonium-diphenylhexatriene
Procedure, shortened: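 Aqueous-phase binding measured as bile-salt quenching of the resonance energy transfer signal from the hPLA2–trimethyl-ammonium-diphenylhexatriene complex. Kd was derived from the quenching.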
Target sequence in this assay (P04054 whole entry): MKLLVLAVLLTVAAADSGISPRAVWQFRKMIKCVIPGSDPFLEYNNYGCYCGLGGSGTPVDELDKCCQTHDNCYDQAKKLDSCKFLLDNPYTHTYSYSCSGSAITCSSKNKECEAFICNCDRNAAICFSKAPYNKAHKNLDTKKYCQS

Phospholipase A2 [4] = biological target: T1, Phospholipase A2
Target sequence in this assay (P04054 23-148 limits assumed): as the sequence (P04054 23-148 limits assumed) above

Phospholipase A2 [5] = biological target: T1, Phospholipase A2; experiment: Reduction in human pancreatic recombinant 1B PLA2 activity expressed in Escherichia coli assessed as hydrolysis of cholate-activated 1,2-dimyristoyl-sn-3-glycerophosphocholine vesicles
Target sequence in this assay (P04054 23-148 limits assumed): as above

Phospholipase A2 [6] = biological target: T1, Phospholipase A2; experiment: Increase in human pancreatic recombinant 1B PLA2 activity expressed in Escherichia coli assessed as hydrolysis rate of 1,2-dimyristoyl-sn-3-glycerophosphocholine vesicles in absence of cholate
Procedure, shortened: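 pH-stat titration of hydrolysis of sonicated 1 mM DMPC vesicles, started with 2 to 10 pM hPLA2, titrated with 1 mM 2-aminopropanediol base. Buffer was 5 mM CaCl2, 1 mM NaCl, 0.1 mM EDTA, pH 8.0, 24 ± 0.1 °C, under nitrogen. Test compound was present at 0.03 or 0.007 MF.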
Target sequence in this assay (P04054 23-148 limits assumed): as above

SMILES	Activity (Sus scrofa)	Activity (Phospholipase A2 [1])	Ki(app) (mole fraction) (Phospholipase A2 [2])	Kd (Phospholipase A2 [3])	Ki(app) (mole fraction) (Phospholipase A2 [4])	Activity (Phospholipase A2 [5])	Activity (Phospholipase A2 [6])
C[C@H](CCC(=O)O)[C@H]1CC[C@H]2[C@@H]3[C@H](O)C[C@@H]4C[C@H](O)CC[C@]4(C)[C@H]3CC[C@]12C	Active	Active					
C[C@H](CCC(=O)NCCS(=O)(=O)O)[C@H]1CC[C@H]2[C@@H]3[C@@H](O)C[C@@H]4C[C@H](O)CC[C@]4(C)[C@H]3CC[C@]12C [TAURURSODIOL]			0.000306	10 µM	0.005	Dose-dependent effect	
C[C@H](CCC(=O)NCCS(=O)(=O)O)[C@H]1CC[C@H]2[C@@H]3CC[C@@H]4C[C@H](O)CC[C@]4(C)[C@H]3C[C@H](O)[C@]12C		Active					
C[C@H](CCC(=O)O)[C@H]1CC[C@H]2[C@@H]3[C@H](O)C[C@@H]4C[C@H](O)CC[C@]4(C)[C@H]3C[C@H](O)[C@]12C [CHOLIC ACID]	Active	Active		> 150 µM			
CC1=C\C/C=C(\C)CC/C=C(\C)CC[C@](O)(C(C)C)/C=C\1			0.00325			Dose-dependent effect	inactive
